According to ChEMBL document CHEMBL5678799 (Biochem J, 2009):
Active and inactive are the calls of the source. The rule behind the calls is not given here.

Tests used:
[1] = biological target: Tyrosine-protein kinase BTK (Homo sapiens) (UniProt Q06187); assay: (§1) Inhibition of recombinant human N-terminal His6-tagged BTK (2 to 659 residues) expressed in baculovirus infected Sf21 cells assessed as remaining activity at 10 uM using KVEKIGEGTYGVVYK as substrate incubated for 30 mins in presence of [gamma-33P]ATP by filter binding method relative to control
Outline: (§2)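 Incubation was 30 min at room temperature (21 °C) under conditions linear with time and enzyme amount. Activity is reported as percent of control lacking compound, triplicate mean ± S.D.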

[2] = biological target: AMPK alpha1/beta2/gamma1 (Homo sapiens) (UniProt O43741+P54619+Q13131); assay: as §1, with “recombinant” for “recombinant human”, “human AMPKalpha1 (11” for “BTK (2”, “559 residues)/AMPKbeta2 (1 to 272 residues)/AMPKgamma1 (1 to 331” for “659”, “SAMS” for “KVEKIGEGTYGVVYK”
Outline: (§3)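 Run robotically for 30 min at 21 °C under linear conditions. Compound at 1 or 10 µM. Percentage activity remaining versus control without compound, triplicate mean ± S.D.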

[3] = biological target: Tyrosine-protein kinase BTK (Homo sapiens) (UniProt Q06187); assay: Inhibition of recombinant human N-terminal His6-tagged BTK (2 to 659 residues) expressed in baculovirus infected Sf21 cells assessed as remaining activity at 1 uM using KVEKIGEGTYGVVYK as substrate incubated for 30 mins in presence of [gamma-33P]ATP by filter binding method relative to control; outline: as §2
[4] = biological target: CDK2/Cyclin A2 (Homo sapiens) (UniProt P24941+P20248); assay: Inhibition of recombinant human N-terminal GST-tagged CDK2 (2 to 298 residues)/N-terminal GST-tagged Cyclin A2 (171 to 432 residues) expressed in Escherichia coli assessed as remaining activity at 1 uM using YSPTSPSYSPTSPSYSPTSPKKK as substrate incubated for 30 mins in presence of [gamma-33P]ATP by filter binding method relative to control
Outline: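 Incubations ran robotically for 30 min at room temperature (21 °C) under linear conditions. Results are percent activity remaining versus controls without compound, as the mean of triplicates ± S.D.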

[5] = biological target: Dual specificity tyrosine-phosphorylation-regulated kinase 1A (Homo sapiens) (UniProt Q13627); assay: Inhibition of recombinant human N-terminal GST-tagged DYRK1A (1 to 502 residues) expressed in Escherichia coli assessed as remaining activity at 1 uM using KKISGRLSPIMTEQ as substrate incubated for 30 mins in presence of [gamma-33P]ATP by filter binding method relative to control; outline: as §3
[6] = biological target: Eukaryotic elongation factor 2 kinase (Homo sapiens) (UniProt O00418); assay: Inhibition of recombinant human N-terminal GST-tagged EF2K (2 to 725 residues) expressed in Escherichia coli assessed as remaining activity at 1 uM using RKKFGESKTKTKEFL as substrate incubated for 30 mins in presence of [gamma-33P]ATP by filter binding method relative to control
Outline: (§4)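 Kinase panel run robotically at 21 °C for 30 min, linear in time and enzyme. […] Compound tested at 1 or 10 µM. Activity given as percentage of incubations without compound, mean of triplicates ± S.D.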

[7] = biological target: Maternal embryonic leucine zipper kinase (Homo sapiens) (UniProt Q14680); assay: Inhibition of recombinant human N-terminal GST/C-terminal His6-tagged MELK (2 to 651 residues) expressed in Escherichia coli assessed as remaining activity at 1 uM using KKLNRTLSFAEPG as substrate incubated for 30 mins in presence of [gamma-33P]ATP by filter binding method relative to control; outline: as §2
[8] = biological target: SRSF protein kinase 1 (Homo sapiens) (UniProt Q96SB4); assay: Inhibition of recombinant human N-terminal GST-tagged SRPK1 (2 to 654 residues) expressed in Escherichia coli assessed as remaining activity at 1 uM using RSRSRSRSRSRSRSR as substrate incubated for 30 mins in presence of [gamma-33P]ATP by filter binding assay relative to control; outline: as §2
[9] = biological target: Eukaryotic elongation factor 2 kinase (Homo sapiens) (UniProt O00418); assay: Inhibition of recombinant human N-terminal GST-tagged EF2K (2 to 725 residues) expressed in Escherichia coli assessed as remaining activity at 10 uM using RKKFGESKTKTKEFL as substrate incubated for 30 mins in presence of [gamma-33P]ATP by filter binding method relative to control; outline: as §4
[10] = biological target: Homeodomain-interacting protein kinase 2 (Homo sapiens) (UniProt Q9H2X6); assay: Inhibition of recombinant human N-terminal GST-tagged HIPK2 (165 to 564 residues) expressed in Escherichia coli assessed as remaining activity at 10 uM using MBP as substrate incubated for 30 mins in presence of [gamma-33P]ATP by filter binding method relative to control
Outline: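 Radiometric kinase panel run robotically at room temperature (21 °C) for 30 min, linear in time and enzyme. […] Activity is expressed as percent of control without compound, from triplicate determinations ± S.D.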

[11] = biological target: Serine/threonine-protein kinase 3 (Homo sapiens) (UniProt Q13188); assay: Inhibition of recombinant human N-terminal GST-tagged MST2 (2 to 491 residues) expressed in baculovirus infected Sf21 cells assessed as remaining activity at 10 uM using MBP as substrate incubated for 30 mins in presence of [gamma-33P]ATP by filter binding method relative to control
Outline: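 Panel assays were run for 30 min at 21 °C, within the linear range for time and enzyme. […] Results are percent activity remaining relative to compound-free control, averaged from triplicate ± S.D.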

[12] = biological target: Sphingosine kinase 2 (Homo sapiens) (UniProt Q9NRA0); assay: Inhibition of SPHK2 (unknown origin) assessed as remaining activity at 1 uM using sphingosine as substrate incubated for 30 mins in presence of ATP relative to control
Outline: (§5)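 SPHK2 reaction: 10 μM sphingosine, 1 μM ATP, 50 mM Tris/HCl pH 7.5, 200 mM KCl, 5 mM MgCl2, 1 mM EGTA, 1 mM DTT, 30 min at room temperature. Kinase-Glo Plus luminescence read-out. Percentage of control activity, triplicate.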

[13] = biological target: Sphingosine kinase 2 (Homo sapiens) (UniProt Q9NRA0); assay: Inhibition of SPHK2 (unknown origin) assessed as remaining activity at 10 uM using sphingosine as substrate incubated for 30 mins in presence of ATP relative to control; outline: as §5
MEF [14] = assay: Inhibition of mTORC2 in serum starved MEF cells assessed as reduction IGF1-stimulated AKT phosphorylation at Thr308 residue at 100 to 1000 nM incubated for 20 mins by immunoblot analysis; type: cell-based; conditions: Mus musculus, dose 100-1000 nM
Outline: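 Serum withdrawn 16 h. Inhibitor or vehicle given 30 min before stimulation with 50 ng/ml IGF-1 for 20 min. Lysed in Tris lysis buffer and immunoblotted for Akt Thr308 phosphorylation with ECL detection. Applies to HEK-293 and to wild-type, Rictor, Sin1 or mLST8 knockout MEFs. Three independent experiments.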

MEF [15] = assay: Growth inhibition of mLST8 knockout MEF cells assessed reduction in cell viability at 3 uM incubated for 1 to 3 days by crystal violet staining based assay; type: toxicity; conditions: mouse, time 1-3 day
Outline: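 MEFs seeded at 20000 cells per 1.91 cm2 well, grown overnight in 10% foetal bovine serum, then cultured 1, 2 or 3 days with 3 μM inhibitor, 100 nM rapamycin or DMSO. Medium changed every 24 h with freshly dissolved inhibitors. Cells fixed in 4% paraformaldehyde, stained with 0.1% Crystal Violet, dye extracted in 10% acetic acid, A590 read. Quadruplicate wells, expressed as % of DMSO control.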

Sequence of Tyrosine-protein kinase BTK (Homo sapiens) (Q06187 whole entry, the tested form may be a part): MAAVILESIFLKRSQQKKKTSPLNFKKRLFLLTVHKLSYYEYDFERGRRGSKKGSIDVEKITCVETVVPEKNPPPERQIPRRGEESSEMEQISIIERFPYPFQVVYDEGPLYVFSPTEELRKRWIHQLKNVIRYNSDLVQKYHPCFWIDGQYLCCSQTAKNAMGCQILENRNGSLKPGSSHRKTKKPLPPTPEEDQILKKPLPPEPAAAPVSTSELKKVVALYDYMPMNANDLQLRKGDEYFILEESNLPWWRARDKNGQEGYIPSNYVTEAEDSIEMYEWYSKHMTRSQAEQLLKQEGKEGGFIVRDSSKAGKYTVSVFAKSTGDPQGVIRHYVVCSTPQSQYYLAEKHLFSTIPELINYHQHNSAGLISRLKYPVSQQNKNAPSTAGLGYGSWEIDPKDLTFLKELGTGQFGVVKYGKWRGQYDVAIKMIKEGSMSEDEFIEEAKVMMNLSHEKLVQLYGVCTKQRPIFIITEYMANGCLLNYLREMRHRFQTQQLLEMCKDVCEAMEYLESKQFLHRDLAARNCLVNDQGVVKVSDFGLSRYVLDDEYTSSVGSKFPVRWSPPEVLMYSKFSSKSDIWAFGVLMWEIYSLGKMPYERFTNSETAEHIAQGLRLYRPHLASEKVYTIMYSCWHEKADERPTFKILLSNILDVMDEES
Sequence of Sphingosine kinase 2 (Homo sapiens) (Q9NRA0 whole entry): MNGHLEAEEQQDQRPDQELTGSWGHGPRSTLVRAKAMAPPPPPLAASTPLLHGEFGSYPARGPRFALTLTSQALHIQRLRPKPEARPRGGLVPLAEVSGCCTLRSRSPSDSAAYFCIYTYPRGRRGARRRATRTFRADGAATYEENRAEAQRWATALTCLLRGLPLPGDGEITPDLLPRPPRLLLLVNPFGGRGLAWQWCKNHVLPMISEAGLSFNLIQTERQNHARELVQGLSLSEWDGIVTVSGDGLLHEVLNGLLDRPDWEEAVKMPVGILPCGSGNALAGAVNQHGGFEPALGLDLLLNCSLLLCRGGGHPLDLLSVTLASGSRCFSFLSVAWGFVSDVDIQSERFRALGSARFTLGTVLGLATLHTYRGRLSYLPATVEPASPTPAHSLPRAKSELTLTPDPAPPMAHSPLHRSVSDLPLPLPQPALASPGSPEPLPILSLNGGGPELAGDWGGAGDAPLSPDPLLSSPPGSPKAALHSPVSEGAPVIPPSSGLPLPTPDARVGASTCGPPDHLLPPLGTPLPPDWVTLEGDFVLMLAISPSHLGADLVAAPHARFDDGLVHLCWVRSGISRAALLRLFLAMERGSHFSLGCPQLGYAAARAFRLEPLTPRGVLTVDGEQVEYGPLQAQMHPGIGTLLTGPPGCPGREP
Sequence of Eukaryotic elongation factor 2 kinase (Homo sapiens) (O00418 whole entry, the tested form may be a part): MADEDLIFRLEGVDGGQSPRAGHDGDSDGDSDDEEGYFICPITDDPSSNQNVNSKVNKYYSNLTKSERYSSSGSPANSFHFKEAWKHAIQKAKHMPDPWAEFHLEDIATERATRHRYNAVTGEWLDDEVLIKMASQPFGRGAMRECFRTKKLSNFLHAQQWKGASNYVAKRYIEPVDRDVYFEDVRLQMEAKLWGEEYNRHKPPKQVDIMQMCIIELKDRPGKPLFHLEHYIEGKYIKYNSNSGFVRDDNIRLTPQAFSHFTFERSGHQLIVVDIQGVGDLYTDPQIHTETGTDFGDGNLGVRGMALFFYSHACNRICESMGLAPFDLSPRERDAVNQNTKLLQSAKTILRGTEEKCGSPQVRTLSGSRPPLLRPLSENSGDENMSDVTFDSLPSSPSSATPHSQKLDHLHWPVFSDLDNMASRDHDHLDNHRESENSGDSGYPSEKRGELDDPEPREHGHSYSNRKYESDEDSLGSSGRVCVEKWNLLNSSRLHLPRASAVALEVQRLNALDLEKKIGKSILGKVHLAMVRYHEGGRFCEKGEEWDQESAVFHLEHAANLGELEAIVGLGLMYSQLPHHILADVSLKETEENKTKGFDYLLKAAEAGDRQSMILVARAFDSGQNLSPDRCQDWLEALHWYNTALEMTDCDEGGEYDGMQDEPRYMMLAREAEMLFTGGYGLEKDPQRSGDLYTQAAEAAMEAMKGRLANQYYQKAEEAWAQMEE
Sequence of Serine/threonine-protein kinase 3 (Homo sapiens) (Q13188 whole entry, the tested form may be a part): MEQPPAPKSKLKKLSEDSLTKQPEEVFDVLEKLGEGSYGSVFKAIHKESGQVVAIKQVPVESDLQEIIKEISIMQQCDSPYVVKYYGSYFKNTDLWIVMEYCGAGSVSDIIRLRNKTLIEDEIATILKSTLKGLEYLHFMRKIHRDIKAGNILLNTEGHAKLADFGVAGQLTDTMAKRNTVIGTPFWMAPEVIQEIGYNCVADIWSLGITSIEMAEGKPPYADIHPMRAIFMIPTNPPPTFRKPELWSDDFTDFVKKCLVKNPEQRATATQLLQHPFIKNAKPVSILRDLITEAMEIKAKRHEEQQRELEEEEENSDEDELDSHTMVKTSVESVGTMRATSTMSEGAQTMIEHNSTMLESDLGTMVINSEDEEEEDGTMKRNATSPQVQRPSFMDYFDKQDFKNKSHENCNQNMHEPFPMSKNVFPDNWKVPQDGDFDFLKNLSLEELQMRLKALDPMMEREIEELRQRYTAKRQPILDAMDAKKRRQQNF
Sequence of AMPK alpha1/beta2/gamma1 (Homo sapiens) (O43741 whole entry, looked up, the tested form may be a part): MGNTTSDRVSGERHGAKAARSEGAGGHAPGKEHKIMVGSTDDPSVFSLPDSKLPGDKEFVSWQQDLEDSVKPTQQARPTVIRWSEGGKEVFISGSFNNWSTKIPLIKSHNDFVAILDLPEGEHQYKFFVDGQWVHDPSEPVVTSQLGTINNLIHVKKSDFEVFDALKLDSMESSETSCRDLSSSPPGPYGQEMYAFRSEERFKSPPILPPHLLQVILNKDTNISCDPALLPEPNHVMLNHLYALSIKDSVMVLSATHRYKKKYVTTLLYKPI
Sequence of AMPK alpha1/beta2/gamma1 (Homo sapiens) (P54619 whole entry, looked up, the tested form may be a part): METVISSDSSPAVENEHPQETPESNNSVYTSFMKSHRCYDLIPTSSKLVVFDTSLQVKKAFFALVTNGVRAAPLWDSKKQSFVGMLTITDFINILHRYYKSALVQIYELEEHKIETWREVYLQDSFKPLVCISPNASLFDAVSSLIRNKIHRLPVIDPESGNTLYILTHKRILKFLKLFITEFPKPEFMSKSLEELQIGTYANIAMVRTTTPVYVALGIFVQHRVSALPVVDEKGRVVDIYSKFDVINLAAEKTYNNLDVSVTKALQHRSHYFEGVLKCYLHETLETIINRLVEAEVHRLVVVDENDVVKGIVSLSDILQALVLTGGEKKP
Sequence of AMPK alpha1/beta2/gamma1 (Homo sapiens) (Q13131 whole entry, looked up, the tested form may be a part): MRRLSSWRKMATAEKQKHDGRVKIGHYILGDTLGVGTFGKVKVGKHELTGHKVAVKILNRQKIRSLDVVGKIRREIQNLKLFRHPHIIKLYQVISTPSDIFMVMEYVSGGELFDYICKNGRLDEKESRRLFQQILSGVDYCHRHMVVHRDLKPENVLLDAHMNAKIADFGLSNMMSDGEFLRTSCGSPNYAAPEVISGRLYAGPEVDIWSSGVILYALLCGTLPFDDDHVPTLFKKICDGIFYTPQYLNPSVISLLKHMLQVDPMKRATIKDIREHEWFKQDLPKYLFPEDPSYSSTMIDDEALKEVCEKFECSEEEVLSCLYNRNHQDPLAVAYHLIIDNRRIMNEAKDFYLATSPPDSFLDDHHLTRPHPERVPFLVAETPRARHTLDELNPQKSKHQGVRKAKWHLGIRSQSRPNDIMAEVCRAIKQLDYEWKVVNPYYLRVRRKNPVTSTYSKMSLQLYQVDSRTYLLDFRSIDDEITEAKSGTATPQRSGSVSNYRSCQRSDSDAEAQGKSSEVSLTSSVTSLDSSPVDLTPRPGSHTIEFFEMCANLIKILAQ
Sequence of Homeodomain-interacting protein kinase 2 (Homo sapiens) (Q9H2X6 whole entry, looked up, the tested form may be a part): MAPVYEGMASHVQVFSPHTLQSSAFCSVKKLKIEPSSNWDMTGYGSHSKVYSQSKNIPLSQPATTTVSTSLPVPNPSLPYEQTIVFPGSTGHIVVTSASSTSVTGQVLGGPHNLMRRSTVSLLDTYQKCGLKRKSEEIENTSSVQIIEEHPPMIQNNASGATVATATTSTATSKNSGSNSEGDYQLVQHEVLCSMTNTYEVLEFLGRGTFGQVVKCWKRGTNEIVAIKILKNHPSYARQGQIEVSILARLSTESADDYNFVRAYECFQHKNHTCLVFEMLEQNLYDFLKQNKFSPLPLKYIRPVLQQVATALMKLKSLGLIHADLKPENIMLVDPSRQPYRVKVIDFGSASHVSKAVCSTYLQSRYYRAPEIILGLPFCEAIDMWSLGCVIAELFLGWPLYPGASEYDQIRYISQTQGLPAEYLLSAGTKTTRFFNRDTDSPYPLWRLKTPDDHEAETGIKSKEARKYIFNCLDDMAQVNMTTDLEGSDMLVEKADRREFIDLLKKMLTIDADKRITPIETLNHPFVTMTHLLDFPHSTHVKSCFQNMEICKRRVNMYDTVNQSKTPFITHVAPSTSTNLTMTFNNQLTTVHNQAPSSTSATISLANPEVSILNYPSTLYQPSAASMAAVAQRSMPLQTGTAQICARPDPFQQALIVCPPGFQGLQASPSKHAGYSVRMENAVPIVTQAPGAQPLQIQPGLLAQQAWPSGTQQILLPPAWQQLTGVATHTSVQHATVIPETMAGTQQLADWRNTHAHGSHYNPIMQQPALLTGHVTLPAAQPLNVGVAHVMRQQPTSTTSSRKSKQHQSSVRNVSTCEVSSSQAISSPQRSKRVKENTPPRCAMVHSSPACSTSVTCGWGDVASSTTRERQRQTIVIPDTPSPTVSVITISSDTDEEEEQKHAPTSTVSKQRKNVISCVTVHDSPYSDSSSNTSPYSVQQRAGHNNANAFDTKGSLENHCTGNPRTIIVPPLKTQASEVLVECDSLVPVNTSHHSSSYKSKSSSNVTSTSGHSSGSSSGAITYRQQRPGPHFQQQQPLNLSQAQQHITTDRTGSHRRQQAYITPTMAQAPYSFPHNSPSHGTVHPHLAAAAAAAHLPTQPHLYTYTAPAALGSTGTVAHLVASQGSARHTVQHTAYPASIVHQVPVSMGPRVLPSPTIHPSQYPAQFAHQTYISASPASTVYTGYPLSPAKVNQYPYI

## COc1ccc(-c2ccc3c(N4CCOCC4)nc(N4C[C@@H](C)O[C@@H](C)C4)nc3n2)cc1CO [Ku-0063794]
[1]
  Activity: 81%
[2]
  Activity: 106%
[3]
  Activity: 85%
[4]
  Activity: 89%
[5]
  Activity: 94%
[6]
  Activity: 88%
[7]
  Activity: 91%
[8]
  Activity: 101%
[9]
  Activity: 108%
[10]
  Activity: 89%
[11]
  Activity: 102%
[12]
  Activity: 119%
[13]
  Activity: 116%
MEF [14]
  inhibition: Active
MEF [15]
  growth inhibition (GI): Toxic
